Experimental findings from ChEMBL document CHEMBL3351295, “Rational design, synthesis and evaluation of chromone-indole and chromone-pyrazole based conjugates: identification of a lead for anti-inflammatory drug” (Eur J Med Chem, 2014) are described below.

Experiment [1] has as its target T1, Prostaglandin G/H synthase 1 (Ovis aries) (UniProt P05979).
T1 sequence (whole entry): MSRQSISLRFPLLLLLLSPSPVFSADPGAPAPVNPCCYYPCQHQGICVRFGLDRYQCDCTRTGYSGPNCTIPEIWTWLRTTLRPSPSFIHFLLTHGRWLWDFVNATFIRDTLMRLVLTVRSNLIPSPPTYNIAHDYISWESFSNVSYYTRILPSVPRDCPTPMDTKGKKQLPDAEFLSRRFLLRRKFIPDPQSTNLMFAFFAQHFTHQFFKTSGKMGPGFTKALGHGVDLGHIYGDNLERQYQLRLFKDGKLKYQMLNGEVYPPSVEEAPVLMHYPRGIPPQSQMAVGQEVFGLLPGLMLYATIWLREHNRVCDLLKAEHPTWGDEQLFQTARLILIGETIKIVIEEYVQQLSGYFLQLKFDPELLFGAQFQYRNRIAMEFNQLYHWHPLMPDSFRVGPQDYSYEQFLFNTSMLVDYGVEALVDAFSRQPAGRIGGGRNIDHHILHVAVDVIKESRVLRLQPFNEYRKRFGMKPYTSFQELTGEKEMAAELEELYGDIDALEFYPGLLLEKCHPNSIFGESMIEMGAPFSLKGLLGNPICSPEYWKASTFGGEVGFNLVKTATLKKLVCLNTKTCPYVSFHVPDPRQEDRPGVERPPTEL
As to the kind of experiment: Inhibition of ovine COX-1 assessed as decrease in prostaglandin production using arachidonic acid as substrate at 0.1 uM incubated with enzyme for 10 mins prior to substrate challenge by enzyme immunoassay. Summed up:
(§1)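 Ovine COX-1 EIA kit run in triplicate. Compounds were at 10^-5 to 10^-8 M. Enzyme and compound were incubated 10 min at 37 °C, then arachidonic acid was added for 2 min. The reaction was stopped with 1 M HCl and reduced with stannous chloride. Prostaglandins were quantified by AChE-tracer competitive EIA (18 h at room temperature, Ellman's reagent, read at 420 nm) against a 100% activity control.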

Experiment [2] relates to Solanum tuberosum. As to the kind of experiment: Inhibition of potato 5-LOX assessed as decrease in leukotriene production using arachidonic acid as substrate at 10 nM by enzyme immunoassay.
Experiment [3] has as its target T2, Prostaglandin G/H synthase 1 (Ovis aries, UniProt P05979).
T2 sequence (P05979 whole entry): T1 sequence (whole entry)
As to the kind of experiment: Inhibition of ovine COX-1 assessed as decrease in prostaglandin production using arachidonic acid as substrate incubated with enzyme for 10 mins prior to substrate challenge by enzyme immunoassay. In a few lines:
as §1

Experiment [4] deals with Solanum tuberosum. As to the kind of experiment: Inhibition of potato 5-LOX assessed as decrease in leukotriene production using arachidonic acid as substrate at 0.1 uM by enzyme immunoassay. In a few lines: (§2)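 Potato 5-LOX assay in buffer with DMSO solvent control. Compounds were tested at final well concentrations of 10^-5 to 10^-8 M in duplicate. Reaction was started with arachidonic acid and the plate shaken 5 min. Chromogen was added to stop the reaction, followed by 30 min incubation and reading at 500 nm. Activity was compared with 100% initial-activity wells.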

In experiment [5] the test system is Solanum tuberosum. The experiment can be described thus: Inhibition of potato 5-LOX assessed as decrease in leukotriene production using arachidonic acid as substrate at 1 uM by enzyme immunoassay.
In experiment [6] the target is T1, Prostaglandin G/H synthase 1 (Ovis aries). The experiment can be described thus: Inhibition of ovine COX-1 assessed as decrease in prostaglandin production using arachidonic acid as substrate at 1 uM incubated with enzyme for 10 mins prior to substrate challenge by enzyme immunoassay. Summed up: as §1
Experiment [7] in a line: Inhibition of potato 5-LOX assessed as decrease in leukotriene production using arachidonic acid as substrate by enzyme immunoassay. More on the design: species or system Solanum tuberosum. In a few lines:
as §2

Experiment [8] deals with T1, Prostaglandin G/H synthase 1 (Ovis aries). As to the kind of experiment: Inhibition of ovine COX-1 assessed as decrease in prostaglandin production using arachidonic acid as substrate at 10 uM incubated with enzyme for 10 mins prior to substrate challenge by enzyme immunoassay. Summed up:
as §1

The subject of experiment [9] is Solanum tuberosum. The experiment can be described thus: Inhibition of potato 5-LOX assessed as decrease in leukotriene production using arachidonic acid as substrate at 10 uM by enzyme immunoassay. In a few lines:
as §2

The target in experiment [10] is Prostaglandin G/H synthase 1 (Homo sapiens) (UniProt P23219).
The test system of experiment [11] is Mus musculus. As to the kind of experiment: Analgesic activity in Swiss albino mouse assessed as decrease in capsaicin-induced paw lickings at 5 mg/kg, ip administered 30 mins before capsaicin injection. The experiment is classed as functional. The settings on record: route intraperitoneal. In a few lines: (§3)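 Capsaicin […] was injected into the plantar surface of the right hind paw. Swiss albino mice (25–35 g, either sex, groups of 6) were pretreated i.p. 30 min beforehand; saline 0.5 mL was the control. Time spent licking and twitching was recorded over 10 min. Results are mean ± SEM (n = 6), analysed by one-way ANOVA with Tukey's test.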

Experiment [12] has as its target Prostaglandin G/H synthase 1 (Homo sapiens) (UniProt P23219). As to the kind of experiment: Binding affinity to COX-1 (unknown origin) at 0.35 mM after 30 mins by [13C] NMR spectroscopy. Conditions: in the assay text read “[1H] NMR” for “[13C] NMR”. In a few lines: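 Compound was 0.35 mM in DMSO-d6, with 12 (0.08 mM) COX-1 or COX-2 added. Samples were incubated at 37 °C and 1H NMR spectra were recorded every 30 min. D2O exchange was used to assign NH signals.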

The target in experiment [13] is T3, Prostaglandin G/H synthase 2 (Homo sapiens) (UniProt P35354).
T3 sequence (whole entry): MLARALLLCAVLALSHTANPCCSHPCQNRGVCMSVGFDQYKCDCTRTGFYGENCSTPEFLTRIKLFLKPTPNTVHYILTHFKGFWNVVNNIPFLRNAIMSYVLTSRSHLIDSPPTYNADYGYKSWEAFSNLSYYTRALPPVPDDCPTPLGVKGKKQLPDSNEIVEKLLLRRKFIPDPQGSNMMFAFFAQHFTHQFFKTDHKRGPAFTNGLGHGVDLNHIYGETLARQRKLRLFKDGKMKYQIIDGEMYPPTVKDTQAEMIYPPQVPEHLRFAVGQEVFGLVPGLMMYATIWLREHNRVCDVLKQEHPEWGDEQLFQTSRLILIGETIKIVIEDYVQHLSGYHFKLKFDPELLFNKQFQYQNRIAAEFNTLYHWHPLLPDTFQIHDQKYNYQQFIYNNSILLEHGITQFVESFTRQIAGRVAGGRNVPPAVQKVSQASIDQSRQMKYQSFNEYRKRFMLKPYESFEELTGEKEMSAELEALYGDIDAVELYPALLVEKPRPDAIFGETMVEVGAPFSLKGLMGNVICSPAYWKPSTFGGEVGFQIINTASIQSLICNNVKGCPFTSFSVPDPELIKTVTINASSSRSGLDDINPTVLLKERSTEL

Experiment [14] deals with Mus musculus. As to the kind of experiment: Analgesic activity in Swiss albino mouse assessed as decrease in capsaicin-induced paw lickings at 10 mg/kg, ip administered 30 mins before capsaicin injection. The experiment is classed as functional, organism-based. Further details: dose 10 mg/kg. Summed up: as §3
For experiment [15], the system named is Mus musculus. As to the kind of experiment: Analgesic activity in Swiss albino mouse assessed as decrease in capsaicin-induced paw lickings at 25 mg/kg, ip administered 30 mins before capsaicin injection. The experiment is classed as functional. Conditions: route intraperitoneal. In a few lines: as §3

What is called inhibition is the relative decrease from the control value, in per cent. What is called IC50 is the midpoint of a concentration-inhibition curve. As usually defined, the inhibition in vivo is the share of the control response that was lost under treatment.

The source made the active and inactive calls. The calls are words filed in the database; no cut-off is given here.

Prostaglandin G/H synthase 1 (Homo sapiens), sequence (P23219 whole entry): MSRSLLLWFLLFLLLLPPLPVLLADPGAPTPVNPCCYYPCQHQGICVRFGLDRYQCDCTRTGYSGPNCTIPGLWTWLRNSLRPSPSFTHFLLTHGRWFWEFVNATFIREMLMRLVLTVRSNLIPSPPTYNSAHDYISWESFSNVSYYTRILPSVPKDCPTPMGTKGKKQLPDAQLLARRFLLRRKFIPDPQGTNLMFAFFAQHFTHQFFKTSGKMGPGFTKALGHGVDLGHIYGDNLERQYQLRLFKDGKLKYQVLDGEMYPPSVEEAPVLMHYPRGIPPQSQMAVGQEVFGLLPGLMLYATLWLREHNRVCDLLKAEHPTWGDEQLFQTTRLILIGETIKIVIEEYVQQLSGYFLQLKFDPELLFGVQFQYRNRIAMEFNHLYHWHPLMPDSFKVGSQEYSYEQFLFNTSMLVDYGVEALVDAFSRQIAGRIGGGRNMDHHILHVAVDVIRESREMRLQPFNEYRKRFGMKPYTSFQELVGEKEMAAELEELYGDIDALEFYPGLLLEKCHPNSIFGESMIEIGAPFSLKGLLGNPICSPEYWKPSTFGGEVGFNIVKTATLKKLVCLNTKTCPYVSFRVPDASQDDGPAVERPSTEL

`CC(C)c1ccc2occ(/C=C3/C(=O)N(c4c(Cl)cccc4Cl)c4ccccc43)c(=O)c2c1`: the inhibition in experiment [1] came to 47%; with Solanum tuberosum [2] it was 30.1%; in the experiment with Solanum tuberosum [4], 44.8%; in the experiment with Solanum tuberosum [5], 81%; in [6] it was 56%; in [8], 64.6%. Moreover, the IC50 is 650 nM in experiment [3] and 20 nM in experiment [7].
On to `O=C1/C(=C/c2coc3ccccc3c2=O)c2ccccc2N1c1c(Cl)cccc1Cl`, for which the inhibition in [1] was 63%; with Solanum tuberosum [4], 20%; in the experiment with Solanum tuberosum [9] it was 8.62%; in the experiment with Solanum tuberosum [5], 15.5%; in experiment [6] it was 75%; in experiment [8], 80.3%. In experiment [3], the IC50 worked out at 4.7 nM.
As to `O=C1Nc2ccccc2/C1=C/c1coc2ccccc2c1=O`, the inhibition in experiment [1] was determined as 35%; in the experiment on Solanum tuberosum [4], 22.4%; with Solanum tuberosum [9], 74.1%; in experiment [6], 43%; in [8], 51.6%. Moreover, the Ka in [10] worked out at 0.29 ×10⁴ /M; in [13], 0.75 ×10⁴ /M. The inhibition in vivo at 5 mg/kg with Mus musculus [11] came to 76%. Further, the IC50 in [3] is 1350 nM. Also, the outcome in [12] was Active. For the same compound, the inhibition result with Mus musculus [14] was “Active”.
Take `CCCCC/C=C\C/C=C\C/C=C\C/C=C\CCCC(=O)O`: the values for the Ka in [10] and in [13] were 0.39 ×10⁴ /M and 0.18 ×10⁴ /M, respectively.
As to `O=C1Nc2ccccc2/C1=C/c1coc2ccc(Br)cc2c1=O`, the inhibition was 20% in experiment [1], 77.6% in the experiment with Solanum tuberosum [5], 30.4% in [6] and 40.5% in [8]. Also, the IC50 in experiment [3] came to 6750 nM.
As to `O=C(O)Cc1ccccc1Nc1c(Cl)cccc1Cl` [DICLOFENAC], the inhibition in vivo at 25 mg/kg with Mus musculus [15] was 68%.
Turning to `O=C1/C(=C/c2coc3ccc(Br)cc3c2=O)c2ccccc2N1c1c(Cl)cccc1Cl`, the inhibition in experiment [1] came to 44.4%; in the experiment on Solanum tuberosum [2], 25%; in the experiment on Solanum tuberosum [4] it was 37%; in the experiment on Solanum tuberosum [9], 50%; in experiment [6], 60%; in experiment [8], 80.3%. The IC50 in experiment [3] amounted to 630 nM; in [7], 10000 nM.
For `CC1=NN(c2cccc(Cl)c2)C(=O)/C1=C/c1coc2c([N+](=O)[O-])cc(F)cc2c1=O`, the inhibition in experiment [1] turned out to be 15%; in the experiment on Solanum tuberosum [2] it was 8.62%; with Solanum tuberosum [4], 22.4%; with Solanum tuberosum [5], 46.5%; in experiment [6] it was 18%; in experiment [8] it was 27.9%. Besides, the IC50 is more than 10000 nM in experiment [3] and 7400 nM in [7].
With `CC(=O)Oc1ccccc1C(=O)O`, the Ka in experiment [10] was found to be 0.93 ×10⁴ /M; in experiment [13], 0.22 ×10⁴ /M.
